T cruzi inh – T. cruzi replication inhibition; T. cruzi beta-gal in NIH3T3, luminescence, 90 h; inhibition, % (concentration not given with the values); actives 1.4% (n = 300,000);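 active = mean inhibition across valid replicates above about 55%, limit read from the data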;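 also: signal also drops with host cell toxicity which is not excluded here; higher percent means less beta-gal luminescence so fewer parasites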
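Assay system: NIH/3T3 fibroblasts plus reporter T. cruzi. Amount: NIH/3T3 cells, 5,000 per well. Buffer or medium: DMEM, 2% fetal bovine serum. Doses: compound pinned at 50 nL/well, DMSO. Schedule: ≥90 h infection period, 3 h prior cell attachment. Signal: luminescent β-galactosidase signal after 60 min lysis. Read-out: parasite load inhibition, %.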
Mdm2 MdmX PPI – disrupts the human Mdm2-MdmX interaction; SaOS-2 split-luciferase Mdm2/MdmX complementation, luminescence; inhibition, % at 8 µM; actives 3% (n = 330,000); AID 485346;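 active = inhibition of at least 50% at 8 µM in the primary screen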
Beta apoptosis – beta cell apoptosis inhibition; INS-1E cytokine-induced death, ATP luminescence, 48 h; percent of positive-control rescue, neutral wells zero; protection from apoptosis, % (test concentration not listed); actives 0.8% (n = 300,000);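 active = Every replicate reaches about 75%, or at least half do and their mean reaches it too, limit read from the data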;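 also: higher means more ATP so stronger rescue from cytokine killing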
CHOP UPR activ – activators of apoptotic arm of unfolded protein response (CHOP); activation, % at 10 µM; CHO-CHOP luciferase reporter, UPR activation, luminescence; percent of tunicamycin response over DMSO baseline; AID 449763; actives 0.34% (n = 330,000);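 active = at 10 µM dose, activation of 40% or more, normalized to positive control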
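Evaluation: % reporter activation, DMSO baseline versus tunicamycin full activation; System: CHO-CHOP luciferase reporter cell line; Input: 500 cells/well; Incubation: 6 h compound treatment, 37 °C; Measured by: Steady-Glo luciferase luminescence; Dosing: one dose, 10 µM in 0.5% DMSO; Buffer or medium: F12 medium, 10% FBS; Benchmarks: positive tunicamycin 10 µg/mL, negative DMSO alone.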
XBP1 UPR activ – activators of adaptive arm of unfolded protein response (XBP1) | actives 0.33% (n = 330,000) | activation, % at 20 µM | CHO-XBP1 luciferase reporter, IRE1-XBP1 UPR activation, luminescence; percent of tunicamycin response, DMSO as zero;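 active = versus positive control, 20 µM dose yields 30% or more activation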
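Material: CHO cell line with stable XBP1 luciferase reporter; schedule: 16-18 h cell attachment at 37 °C, then 6 h compound exposure; signal: glow luminescence from Steady-Glo reagent; medium: serum-containing F12 medium, 10% FBS; benchmarks: tunicamycin 10 µg/mL and vehicle-only wells; read-out: percent activation relative to tunicamycin reference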
CSC inhib – cancer stem cell inhibition; cancer stem cell-like cells viability, luminescence; actives 1.1% (n = 300,000); AID 2717; inhibition, % at 7.5 µM; in the data active = inhibition above about 75%; tested in HMLE shEcad cells
Of the large screens only hits and unclear results are named; the others gave an inactive call. Hits are enriched below; roughly 5% of the tested compounds scored in any of these assays.

Cc1ccc(S(=O)(=O)N2CCC(C(=O)Nc3ccc(S(=O)(=O)N4CCCC4)cc3)CC2)cc1C	T cruzi inh 74
Cc1ccc(-n2nc(C(=O)NCc3ccco3)c3c4ccccc4n(C)c3c2=O)cc1	none
CCCn1c(SCC(=O)Nc2cc(S(=O)(=O)N3CCCCC3)ccc2C)n[nH]c1=O	none (no result: T cruzi inh, Beta apoptosis, CSC inhib)
CCCN(CC#CC(O)(c1ccccc1)c1cccnc1)CCC (centres undefined)	T cruzi inh 65.0
CC(=O)Nc1ccc(NC(=O)CNC(=O)c2sc3ccccc3c2Cl)cc1	none
CC1Sc2n(c3ccccc3[n+]2C)N=C1c1ccccc1 (centres undefined)	none
Cc1nc(NC(=O)c2ccco2)sc1-c1csc(Nc2ccc(Cl)cc2Cl)n1	T cruzi inh 59
O=[N+]([O-])c1ccc(S(=O)(=O)NCCS(=O)(=O)N2CCN(c3ccccc3)CC2)cc1	T cruzi inh 56
COc1ccc(CN2CCNC(=O)C2CC(=O)N2CCCCO2)cc1OC (centres undefined)	none
CN(CC(=O)Nc1cccc(F)c1)C(=O)CSc1nc2ccccc2s1	none
O=C(N/N=C\c1ccc2c(c1)OCO2)c1ccc(Cn2cc(Br)c([N+](=O)[O-])n2)o1	T cruzi inh 55.6, CSC inhib 84.5
CC(=O)Nc1ccc(NC(=O)Nc2ccc3c(c2)N(C)C(=O)CS3)cc1	none
COc1ccc(/C=C/c2c(-c3cccc(C)c3)oc3ccc(N4CCOCC4)cc23)cc1	none
CC(C)C[C@H](NC(=O)OC(C)(C)C)c1nnc(SCc2ccccc2)o1	none
COc1ccccc1N1CCN(C(=O)c2cccc(S(=O)(=O)NCc3cccnc3)c2)CC1	none (no result: T cruzi inh, CSC inhib)
CN(c1ccccc1)S(=O)(=O)c1ccc(C(=O)Nc2ccncc2)cc1	T cruzi inh 70 (no result: Beta apoptosis)
CC(C)N(C(C)C)S(=O)(=O)c1ccc(NC(=O)c2cnccn2)cc1	none
Cn1c2ccccc2c(=O)c2cc(C#Cc3ccccn3)ccc21	CSC inhib 82
COc1cc2oc3ccc(C#Cc4ccccn4)cc3c(=O)c2cc1OC	T cruzi inh 59 (no result: Beta apoptosis)
CCCCCn1c(=O)[nH]c2cc(C(=O)NCCCN(C)Cc3ccccc3)ccc2c1=O	T cruzi inh 58
O=S(=O)(Nc1cc(Sc2cccc3cccnc23)c(O)c2ccccc12)c1ccc(F)cc1	Beta apoptosis 102, CSC inhib 119 (no result: Mdm2 MdmX PPI, CHOP UPR activ, XBP1 UPR activ)
O=C(/C=C/c1ccncc1)c1ccc(NC(=O)c2ccccc2F)cc1	CSC inhib 80 (no result: T cruzi inh, Mdm2 MdmX PPI, CHOP UPR activ, XBP1 UPR activ)
CCOc1ccc(C(=O)CC(=O)C(=O)NCCc2ccc(OC)c(OC)c2)cc1	none
CCCn1nnc(NC(=O)C(C)C)n1	none
NC(=O)c1ncc(C(F)(F)F)cc1Oc1cccnc1	none (no result: Beta apoptosis)
O=C(OCCN1C(=O)c2ccccc2C1=O)c1cccc(OC(F)F)c1	none
CC(C)c1ccc2[nH]c(O)c(N=NC(=O)c3cccc(S(=O)(=O)N4CCCCC4)c3)c2c1	T cruzi inh 69
CC(Sc1nnc2c(n1)[nH]c1ccccc12)C(=O)N(C)C1CCCCC1 (centres undefined)	Beta apoptosis 100.4
O=[N+]([O-])/C=C/c1cn(Cc2ccccc2)c2ccccc12	none
Cc1ccc(CNC(=O)CN2C(=O)c3ccccc3S2(=O)=O)cc1	none
Cc1ccc(-c2cc(C(=O)N3CCN(c4ccc(O)cc4)CC3)c3ccccc3n2)cc1	CSC inhib 79 (no result: T cruzi inh)
NC(=O)c1cccc(CS(=O)(=O)c2ccc(Cl)cc2)c1	none
Oc1ccc2ccccc2c1N=Nc1ccccc1F	none
CCOC(=O)Oc1ccc2oc(C)c(C(=O)OCCOC)c2c1	none (no result: CSC inhib)
CCOc1cccc(CN2CCCC(CCC(=O)NCc3ccccc3F)C2)c1O (centres undefined)	T cruzi inh 56
CC(C)c1ccc(N2C(=O)CC(Sc3ncn[nH]3)C2=O)cc1 (centres undefined)	none (no result: Beta apoptosis)
COc1ccc(C(=O)/C=C/C(=O)N(CC(=O)NC2CCCCC2)Cc2ccc(F)cc2)c(O)c1	T cruzi inh 59 (no result: Mdm2 MdmX PPI, Beta apoptosis, CHOP UPR activ, XBP1 UPR activ, CSC inhib)

Assay outcomes as filed in PubChem BioAssay.
